According to ChEMBL document CHEMBL3045676, “Anti-tobacco mosaic virus (TMV) Quassinoids from Brucea javanica (L.) Merr” (J Agric Food Chem, 2010):
Calls of active or inactive are those of the source. No cut-off for these calls is given here.

Experiments:
Tobacco mosaic virus [1] = assay: Antiviral activity against Tobacco mosaic virus strain U1 (TMV) infected Nicotiana tabacum cv. K326 leaves assessed as decrease in Tobacco mosaic virus coat protein level at 20 uM at 25 degC treated at 6 hr after viral inoculation measured after 48 hr by leaf disk method/western blot analysis; format: functional, organism-based
Procedure, shortened: (§1)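 N. tabacum cv. K326 leaves (5-6-leaf stage) mechanically inoculated with TMV (32 μg/mL in 0.01 M PBS). After 6 h, 1 cm disks without major veins were cut and floated on compound solution, with DMSO negative control and ningnanmycin positive control, at 25 °C for 48 h. Coat protein was then detected by SDS-PAGE and Western blot with polyclonal anti-TMV antibody and AP-conjugated anti-rabbit IgG using NBT/BCIP; samples run in duplicate.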

Tobacco mosaic virus [2] = assay: (§2) In vivo antiviral activity against Tobacco mosaic virus strain U1 (TMV) infected left side of Nicotiana glutinosa leaves assessed as decrease in local lesion numbers at 20 uM co-incubated with virus for 30 min before inoculation onto leaves measured at 3-4 days after viral challenge by half-leaf method; format: functional
Procedure, shortened: (§3)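 Half-leaf test on N. glutinosa at the 5-6-leaf stage. Compound was dissolved in DMSO, diluted in water and mixed with TMV (32 μg/mL in 0.01 M PBS) for 30 min, then rubbed onto the left half-leaf; the right half received virus plus DMSO. Local lesions were counted after 3-4 days, with three repetitions. Inhibition % = (C−T)/C×100 using mean lesion counts. IC50 was taken from a 1.25-20 μM series.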

Tobacco mosaic virus [3] = assay: as §2, with “2.5” for “20”; format: functional; procedure, shortened: as §3
Tobacco mosaic virus [4] = assay: as §2, with “10” for “20”; format: functional; procedure, shortened: as §3
Tobacco mosaic virus [5] = assay: as §2, with “5” for “20”; format: functional; procedure, shortened: as §3
Tobacco mosaic virus [6] = assay: as §2, with “1.25” for “20”; format: functional; procedure, shortened: as §3
Tobacco mosaic virus [7] = assay: In vivo antiviral activity against Tobacco mosaic virus strain U1 (TMV) infected left side of Nicotiana glutinosa leaves assessed as decrease in local lesion numbers co-incubated with virus for 30 min before inoculation onto leaves measured at 3-4 days after viral challenge by half-leaf method; format: functional, organism-based; procedure, shortened: as §3
Tobacco mosaic virus [8] = assay: Antiviral activity against Tobacco mosaic virus strain U1 (TMV) infected Nicotiana glutinosa leaves assessed as protective effect by decrease in local lesion number at 20 uM treated 6 hr prior to viral inoculation measured at 3-4 days after viral challenge; format: functional
Procedure, shortened: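 N. glutinosa plants pretreated with compound solutions (DMSO diluted in distilled water) or DMSO solution for 6 h, then inoculated with TMV and kept in an insect-free greenhouse 3-4 days until local lesions were visible; inhibition rate calculated from local lesion counts.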

Tobacco mosaic virus [9] = assay: Ratio of ningnamycin IC50 to compound IC50 for Tobacco mosaic virus strain U1 (TMV) infected left side of Nicotiana glutinosa leaves by half-leaf method; format: functional
Procedure, shortened: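 Ratio of IC50 values from the half-leaf N. glutinosa lesion assay, with ningnanmycin as the reference compound. Virus (32 μg/mL) was premixed with compound for 30 min before inoculation, and lesions were counted after 3-4 days.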

Tobacco mosaic virus [10] = assay: Antiviral activity against Tobacco mosaic virus strain U1 (TMV) infected Nicotiana tabacum cv. K326 leaves assessed as decrease in Tobacco mosaic virus coat protein level at 25 degC treated at 6 hr after viral inoculation measured after 48 hr by leaf disk method/western blot analysis; format: functional, organism-based; procedure, shortened: as §1

Structure (SMILES): COC(=O)[C@]12OC[C@@]34[C@@H](CC5=C(C)C(=O)C(O)=C[C@]5(C)[C@H]3[C@@H](O)[C@@H]1O)OC(=O)[C@H](OC(C)=O)[C@@H]24 [DEDYDROBRUCEINE B]
- inhibition (Tobacco mosaic virus [1]): Active
- inhibition in vivo at 20 µM (Tobacco mosaic virus [2]): 59.1%

Structure (SMILES): COC(=O)[C@]12OC[C@]34[C@H]([C@@H](O)[C@@H]1O)[C@@]1(C)[C@H](O)[C@@H](O)C=C(C)[C@@H]1C[C@H]3OC(=O)[C@H](OC(C)=O)[C@@H]24 [YADANZIOSIDE D]
- inhibition in vivo at 2.5 µM (Tobacco mosaic virus [3]): 38.5%
- inhibition in vivo at 10 µM (Tobacco mosaic virus [4]): 59.2%
- inhibition (Tobacco mosaic virus [1]): Active
- inhibition in vivo at 5 µM (Tobacco mosaic virus [5]): 48.4%
- inhibition in vivo at 20 µM (Tobacco mosaic virus [2]): 70.8%
- inhibition in vivo at 1.25 µM (Tobacco mosaic virus [6]): 21.4%
- IC50 (Tobacco mosaic virus [7]): 5.66 µM

Structure (SMILES): COC(=O)[C@]12OC[C@]34[C@H]([C@@H](O)[C@@H]1O)[C@@]1(C)CC(=O)C(O[C@@H]5O[C@H](CO)[C@@H](O)[C@H](O)[C@H]5O)=C(C)[C@@H]1C[C@H]3OC(=O)[C@H](OC(=O)C=C(C)C)[C@@H]24 [Bruceoside-B]
- inhibition in vivo at 2.5 µM (Tobacco mosaic virus [3]): 31.7%
- inhibition in vivo at 10 µM (Tobacco mosaic virus [4]): 66.7%
- inhibition (Tobacco mosaic virus [1]): Active
- inhibition in vivo at 5 µM (Tobacco mosaic virus [5]): 53.8%
- inhibition at 20 µM (Tobacco mosaic virus [8]): 90.2%
- inhibition in vivo at 20 µM (Tobacco mosaic virus [2]): 78.4%
- inhibition in vivo at 1.25 µM (Tobacco mosaic virus [6]): 21.4%
- IC50 (Tobacco mosaic virus [7]): 4.64 µM

Structure (SMILES): COC(=O)[C@]12OC[C@]34[C@H]([C@@H](O)[C@@H]1O)[C@@]1(C)C=C(O[C@@H]5O[C@H](CO)[C@@H](O)[C@H](O)[C@H]5O)C(=O)[C@@H](C)[C@@H]1C[C@H]3OC(=O)[C@H](OC(=O)/C=C(\C)C(C)(C)OC(C)=O)[C@@H]24 [Yadanzioside G]
- inhibition (Tobacco mosaic virus [1]): Active
- inhibition in vivo at 20 µM (Tobacco mosaic virus [2]): 33.7%

Structure (SMILES): COC(=O)[C@]12OC[C@]34[C@H]([C@@H](O)[C@@H]1O)[C@@]1(C)CC(=O)C(O[C@@H]5O[C@H](CO)[C@@H](O)[C@H](O)[C@H]5O)=C(C)[C@@H]1C[C@H]3OC(=O)[C@H](OC(C)=O)[C@@H]24 [YADANZIOSIDE I]
- inhibition in vivo at 2.5 µM (Tobacco mosaic virus [3]): 35.4%
- inhibition in vivo at 10 µM (Tobacco mosaic virus [4]): 67.9%
- inhibition (Tobacco mosaic virus [1]): Active
- inhibition in vivo at 5 µM (Tobacco mosaic virus [5]): 54.9%
- inhibition in vivo at 20 µM (Tobacco mosaic virus [2]): 81.5%
- inhibition in vivo at 1.25 µM (Tobacco mosaic virus [6]): 26.1%
- IC50 (Tobacco mosaic virus [7]): 4.22 µM

Structure (SMILES): CC1=CC(=O)[C@@H](O)[C@]2(C)[C@H]3[C@@H](O)[C@H](O)[C@]4(CO)OC[C@@]35[C@@H](C[C@@H]12)OC(=O)[C@H](O)[C@]54O [YADANZIOLIDE A]
- inhibition in vivo at 2.5 µM (Tobacco mosaic virus [3]): 39.2%
- inhibition in vivo at 10 µM (Tobacco mosaic virus [4]): 58.7%
- inhibition (Tobacco mosaic virus [1]): Active
- inhibition in vivo at 5 µM (Tobacco mosaic virus [5]): 46.1%
- inhibition in vivo at 20 µM (Tobacco mosaic virus [2]): 75%
- inhibition in vivo at 1.25 µM (Tobacco mosaic virus [6]): 22.4%
- IC50 (Tobacco mosaic virus [7]): 5.5 µM

Structure (SMILES): COC(=O)[C@@]12OC[C@]34[C@H]([C@@H](O)[C@@H]1O)[C@@]1(C)C=C(O[C@@H]5O[C@H](CO)[C@@H](O)[C@H](O)[C@H]5O)C(=O)[C@@H](C)[C@@H]1C[C@H]3OC(=O)[C@H](OC(=O)C=C(C)C)[C@@H]24 [BRUCEOSIDE A]
- inhibition (Tobacco mosaic virus [1]): Active
- inhibition in vivo at 20 µM (Tobacco mosaic virus [2]): 24.1%

Structure (SMILES): COC(=O)[C@]12OC[C@]34[C@H]([C@@H](O)[C@@H]1O)[C@@]1(C)C=C(O[C@@H]5O[C@H](CO)[C@@H](O)[C@H](O)[C@H]5O)C(=O)[C@@H](C)[C@@H]1C[C@H]3OC(=O)[C@H](OC(C)=O)[C@@H]24 [YADANZIOSIDE F]
- inhibition (Tobacco mosaic virus [1]): Active
- inhibition in vivo at 20 µM (Tobacco mosaic virus [2]): 31.1%

Structure (SMILES): CC1=C[C@H](O[C@@H]2O[C@H](CO)[C@@H](O)[C@H](O)[C@H]2O)[C@@H](O)[C@]2(C)[C@H]3[C@@H](O)[C@H](O)[C@]4(C)OC[C@@]35[C@@H](C[C@@H]12)OC(=O)[C@H](O)[C@]54O [YADANZIGAN]
- inhibition (Tobacco mosaic virus [1]): Active
- inhibition in vivo at 20 µM (Tobacco mosaic virus [2]): 30.6%

Structure (SMILES): COC(=O)[C@]12OC[C@]34[C@H]([C@@H](O)[C@@H]1O)[C@@]1(C)CC(=O)[C@H](O)[C@@H](C)[C@@H]1C[C@H]3OC(=O)[C@H](OC(=O)C=C(C)C)[C@@H]24 [JAVANICOLIDES E]
- inhibition in vivo at 20 µM (Tobacco mosaic virus [2]): 52%

Structure (SMILES): COC(=O)[C@@]12OC[C@]34[C@H]([C@@H](O)[C@@H]1O)[C@@]1(C)CC(=O)C(O)=C(C)[C@@H]1C[C@H]3OC(=O)[C@H](OC(C)=O)[C@@H]24 [BRUCEINE B]
- inhibition in vivo at 2.5 µM (Tobacco mosaic virus [3]): 40.6%
- inhibition in vivo at 10 µM (Tobacco mosaic virus [4]): 81.5%
- inhibition (Tobacco mosaic virus [1]): Active
- inhibition in vivo at 5 µM (Tobacco mosaic virus [5]): 65.2%
- inhibition at 20 µM (Tobacco mosaic virus [8]): 86.3%
- inhibition in vivo at 20 µM (Tobacco mosaic virus [2]): 88.9%
- inhibition in vivo at 1.25 µM (Tobacco mosaic virus [6]): 20.5%
- IC50 (Tobacco mosaic virus [7]): 3.47 µM

Structure (SMILES): CNCC(=O)N[C@@H](CO)C(=O)N[C@H]1[C@H](O)[C@@H](O)[C@H](n2ccc(N)nc2=O)O[C@@H]1C(N)=O [NINGNANMYCIN]
- inhibition in vivo at 2.5 µM (Tobacco mosaic virus [3]): 37.9%
- inhibition in vivo at 10 µM (Tobacco mosaic virus [4]): 67.5%
- inhibition in vivo at 5 µM (Tobacco mosaic virus [5]): 46.6%
- inhibition in vivo at 20 µM (Tobacco mosaic virus [2]): 25.3%
- inhibition in vivo at 1.25 µM (Tobacco mosaic virus [6]): 28%

Structure (SMILES): COC1=C[C@@H](C)[C@@H]2C[C@H]3OC(=O)C[C@H]4[C@@H](C)[C@H](OC)[C@@H](O)[C@H]([C@@]2(C)C1=O)[C@@]34C
- inhibition (Tobacco mosaic virus [1]): inactive

Structure (SMILES): COC(=O)[C@]12OC[C@]34[C@H]([C@@H](O)[C@@H]1O)[C@@]1(C)CC(=O)[C@H](O)[C@@H](C)[C@@H]1C[C@H]3OC(=O)[C@H](OC(=O)/C=C(\C)C(C)(C)OC(C)=O)[C@@H]24 [JAVANICOLIDE F]
- inhibition in vivo at 20 µM (Tobacco mosaic virus [2]): 52.1%

Structure (SMILES): CC1=C[C@H](O)[C@@H](O)[C@]2(C)[C@H]3[C@@H](O)[C@H](O)[C@@]4(C)OC[C@@]35[C@@H](C[C@@H]12)OC(=O)[C@H](O)[C@]54O [BRUCEINE E]
- inhibition (Tobacco mosaic virus [1]): Active
- inhibition in vivo at 20 µM (Tobacco mosaic virus [2]): 28.7%

Structure (SMILES): COC(=O)[C@]12OC[C@]34[C@H]([C@@H](O)[C@@H]1O)[C@@]1(C)CC(=O)C(O[C@@H]5O[C@H](CO)[C@@H](O)[C@H](O)[C@H]5O)=C(C)[C@@H]1C[C@H]3OC(=O)[C@H](OC(=O)/C=C(\C)C(C)(C)O)[C@@H]24 [Yadanzioside L]
- inhibition in vivo at 2.5 µM (Tobacco mosaic virus [3]): 35%
- inhibition in vivo at 10 µM (Tobacco mosaic virus [4]): 64.3%
- inhibition (Tobacco mosaic virus [1]): Active
- inhibition in vivo at 5 µM (Tobacco mosaic virus [5]): 53.3%
- inhibition at 20 µM (Tobacco mosaic virus [8]): 54.4%
- inhibition in vivo at 20 µM (Tobacco mosaic virus [2]): 73.8%
- inhibition in vivo at 1.25 µM (Tobacco mosaic virus [6]): 20%
- IC50 (Tobacco mosaic virus [7]): 4.86 µM

Structure (SMILES): COC(=O)[C@]12OC[C@]34[C@H]([C@@H](O)[C@@H]1O)[C@@]1(C)CC(=O)C(O)=C(C)[C@@H]1C[C@H]3OC(=O)[C@H](OC(=O)C=C(C)C)[C@@H]24 [BRUSATOL]
- inhibition in vivo at 2.5 µM (Tobacco mosaic virus [3]): 48.8%
- inhibition in vivo at 10 µM (Tobacco mosaic virus [4]): 71.5%
- inhibition (Tobacco mosaic virus [1]): Active
- inhibition in vivo at 5 µM (Tobacco mosaic virus [5]): 64.7%
- Ratio IC50 (Tobacco mosaic virus [9]): 34
- inhibition at 20 µM (Tobacco mosaic virus [8]): 77.5%
- inhibition (Tobacco mosaic virus [10]): Dose-dependent effect
- inhibition in vivo at 20 µM (Tobacco mosaic virus [2]): 88.9%
- inhibition in vivo at 1.25 µM (Tobacco mosaic virus [6]): 20%
- IC50 (Tobacco mosaic virus [7]): 3.42 µM

Structure (SMILES): CC1=CC(=O)[C@@H](O)[C@]2(C)[C@H]3[C@@H](O)[C@H](O)[C@]4(C)OC[C@@]35[C@@H](C[C@@H]12)OC(=O)[C@H](O)[C@]54O [BRUCEINE D]
- inhibition in vivo at 2.5 µM (Tobacco mosaic virus [3]): 29.1%
- inhibition in vivo at 10 µM (Tobacco mosaic virus [4]): 66.7%
- inhibition (Tobacco mosaic virus [1]): Active
- inhibition in vivo at 5 µM (Tobacco mosaic virus [5]): 47.9%
- inhibition at 20 µM (Tobacco mosaic virus [8]): 72.2%
- inhibition in vivo at 20 µM (Tobacco mosaic virus [2]): 78.6%
- inhibition in vivo at 1.25 µM (Tobacco mosaic virus [6]): 21.4%
- IC50 (Tobacco mosaic virus [7]): 5.29 µM
